Compound activity from PubChem.
Compounds with a hit are over-represented: about 3.5% of the library has one in this group of screens.
MrgX1 antag – antagonists of human MrgX1 receptor. Q96LB2. MRGX1-HEK293 calcium flux, Fluo-4, BAM8-22 antagonism; stronger effect = lower value. B-score at 10 µM. 310,000 tested, 1.3% active;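 active = calcium-response B-score plate-corrected more than 3 library SD below zero, starting fluorescence within 5 deviations, no agonist response on first addition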;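 also: peak minus trough fluorescence over baseline after final BAM8-22 challenge near maximal dose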
Target sequence (Q96LB2 whole entry, looked up): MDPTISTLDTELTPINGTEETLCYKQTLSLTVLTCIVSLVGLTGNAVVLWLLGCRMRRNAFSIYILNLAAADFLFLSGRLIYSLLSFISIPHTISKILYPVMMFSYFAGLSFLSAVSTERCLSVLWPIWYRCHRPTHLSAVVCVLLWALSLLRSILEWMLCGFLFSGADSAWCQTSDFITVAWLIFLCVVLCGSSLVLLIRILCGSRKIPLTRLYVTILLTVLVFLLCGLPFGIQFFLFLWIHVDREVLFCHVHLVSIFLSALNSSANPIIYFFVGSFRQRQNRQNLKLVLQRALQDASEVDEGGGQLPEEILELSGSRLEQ
RGS4 pot – potentiators or activators of RGS4 | HEK293 M3R/inducible RGS4, carbachol calcium flux Fluo4; stronger effect = lower value | B-score at 10 µM | 310,000 tested, 0.92% active | AID 463111;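 active = B-score of the integrated calcium signal more than 4 SD below the library mean, with starting fluorescence not abnormally high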;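 also: negative B-score means reduced calcium response which marks RGS4 activation or potentiation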
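System: HEK293 FlpIn-TREx cells, stable M3R, doxycycline-inducible RGS4. Timing: overnight RGS4 induction, 30 min dye load 37 °C, 20 min compound RT. Also added: carbachol, ECmax concentration. Measured by: Fluo4 fluorescence kinetic imaging of calcium. Evaluation: integrated calcium ratio converted to B score.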
RGS4 inh – inhibitors of human RGS4; 310,000 tested, 0.45% active; B-score at 10 µM; P49798; AID 463165; HEK293 M3R/RGS4 inducible, Fluo-4 calcium flux; stronger effect = higher value; triggered by carbachol at its EC20;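 active = B-score, a plate-corrected calcium signal, over three deviations above library mean, with baseline fluorescence within five deviations of library mean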;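 also: RGS4 expression induced by doxycycline in cells with stable M3 receptor; B-score is computed from the integrated fluorescence ratio over baseline after carbachol; higher B-score means a larger calcium signal and so more RGS4 inhibition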
Target sequence (P49798 whole entry, looked up): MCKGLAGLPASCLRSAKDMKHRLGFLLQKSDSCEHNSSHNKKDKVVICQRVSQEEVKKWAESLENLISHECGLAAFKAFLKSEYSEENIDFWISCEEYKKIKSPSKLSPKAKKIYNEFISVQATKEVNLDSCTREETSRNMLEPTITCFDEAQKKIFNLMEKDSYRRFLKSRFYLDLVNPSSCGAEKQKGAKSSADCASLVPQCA
MrgX1 allo act – allosterically activates human MrgX1 receptor signaling; B-score at 10 µM; AID 588675; 310,000 tested, 0.63% active; Q96LB2; MrgX1-HEK293, Fluo-4 calcium flux, FDSS; stronger effect = higher value;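 active = plate-corrected calcium response at least 3 library SD above typical, normal starting fluorescence, not activating the receptor alone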;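 also: compound read alongside a low EC10 to EC30 dose of BAM8-22 agonist; peak minus trough fluorescence over baseline measured at the second addition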
MrgX1 ag – agonists of human MrgX1 receptor | Q96LB2 | MrgX1-HEK293 cells, Fluo-4 calcium fluorescence, agonist mode; stronger effect = higher value | B-score at 10 µM | 310,000 tested, 0.44% active;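 active = calcium response B-score plate-corrected fluorescence ratio at least 3 library SD, with starting fluorescence B-score inside 5 SD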
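Material: MrgX1-expressing HEK293 cells; input: 15,000 cells per well; doses: test compound given as first of three sequential additions; schedule: overnight plating before 1 h dye loading; technique: Fluo-4 NW calcium-flux fluorescence, kinetic read; evaluation: baseline-normalised fluorescence change ratio, B-scored; control set: plate-wise positive and negative controls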
RGS4 inh valid – validation of RGS4 inhibitors | HEK293 M3R/RGS4, carbachol calcium Fluo-4 fluorescence; carbachol added at its EC20; 0 = buffer wells, 100 = carbachol control | shares compounds with RGS4 inh | calcium response, % at 10 µM | 1,700 tested, 65% active;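 active = duplicate-averaged calcium response above the buffer-only control mean plus 5 SD of those controls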;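 also: integrated fluorescence ratio F max minus min over baseline F0; higher response in RGS4-induced cells means RGS4 inhibition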
RGS4 uninduced – non-induced cell nonspecific activity of RGS4 inhibitors | shares compounds with RGS4 inh | HEK293 M3R non-induced, carbachol calcium Fluo-4; submaximal (EC20) carbachol stimulus; buffer wells 0%, carbachol control wells 100% | activity (percent), % at 10 µM | 1,900 tested, 20% active; call rule not given here;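 also: RGS4 induction absent so cells express M3R without RGS4; higher means more calcium signal and flags a non-specific hit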
M3R basal Ca ctr – signal in non-induced cells without carbachol, RGS4 inhibitor counter-screen | 1,900 tested, 22% active | calcium response (agonist-mode artifact), % at 10 µM | shares compounds with RGS4 inh | HEK293 M3R/RGS4 non-induced, Fluo-4 calcium, no carbachol; normalised: buffer wells 0%, carbachol wells 100%;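 active = duplicate-averaged calcium rise in uninduced cells above buffer wells' mean plus 5 SD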
* = called active by the depositor.

Results for Cc1c(O)c(CN2CCCC2)cc2c1oc(=O)c1ccccc12 ?
MrgX1 antag: inactive; RGS4 pot: inactive; RGS4 inh: inactive; MrgX1 allo act: inactive; MrgX1 ag: inactive

What do the screens show for `CCOC(=O)N1CCN(C(=O)CSC2=NS(=O)(=O)c3cc(F)ccc3N2)CC1`?
MrgX1 antag: inactive; RGS4 pot: inactive; RGS4 inh: inactive; MrgX1 allo act: inactive; MrgX1 ag: inactive

Results for Cc1ccccc1C(=O)Nc1cccc(C(=O)Nc2ccccc2C(=O)O)c1 ?
MrgX1 antag: inactive; RGS4 pot: inactive; RGS4 inh: inactive; MrgX1 allo act: inactive; MrgX1 ag: inactive

How did COc1cc(/C=C2\C(=O)ON=C2c2ccc(Cl)cc2)ccc1O do in these assays?
MrgX1 antag: inactive; RGS4 pot: inactive; RGS4 inh: inactive; MrgX1 allo act: inactive; MrgX1 ag: 26.6*; RGS4 uninduced: inactive; M3R basal Ca ctr: 56.5%*

What do the screens show for `O=Cc1cccc2ccc3cccc(C(=O)O)c3c12`?
MrgX1 antag: inactive; RGS4 pot: inactive; RGS4 inh: inactive; MrgX1 allo act: inactive; MrgX1 ag: inactive

How did COc1cc(/C=C2/C(=N)N3N=C(C(C)C)SC3=NC2=O)ccc1OS(=O)(=O)c1ccccc1 do in these assays?
MrgX1 antag: inactive; RGS4 pot: inactive; RGS4 inh: inactive; MrgX1 allo act: inactive; MrgX1 ag: inactive

Results for Nc1ncnc2nc(SCC(=O)Nc3ccccc3F)[nH]c12 ?
MrgX1 antag: inactive; RGS4 pot: inactive; RGS4 inh: inactive; MrgX1 allo act: inactive; MrgX1 ag: inactive

What do the screens show for `Cc1cc(Br)cc2c1N(C)C(=O)C2(c1ccc(O)cc1)c1ccc(O)cc1`?
MrgX1 antag: inactive; RGS4 pot: inactive; RGS4 inh: 27.1*; MrgX1 allo act: inactive; MrgX1 ag: inactive; RGS4 inh valid: 75.5%*; RGS4 uninduced: 43.0%*; M3R basal Ca ctr: inactive

Results for CSc1nc(-c2ccc(Cl)cc2)nn1C(=O)c1ccco1 ?
MrgX1 antag: inactive; RGS4 pot: inactive; RGS4 inh: 5.6*; MrgX1 allo act: inactive; MrgX1 ag: inactive; RGS4 inh valid: inactive; RGS4 uninduced: inactive; M3R basal Ca ctr: inactive

Results for CCCCNC(=O)C(NS(=O)(=O)c1cccc2nsnc12)c1ccccc1 (configuration not stated) ?
MrgX1 antag: inactive; RGS4 pot: inactive; RGS4 inh: inactive; MrgX1 allo act: inactive; MrgX1 ag: inactive

Results for COc1ccc(S(=O)(=O)n2cnc3cc(C)c(C)cc32)cc1 ?
MrgX1 antag: inactive; RGS4 pot: inactive; RGS4 inh: inactive; MrgX1 allo act: inactive; MrgX1 ag: inactive

How did CC1(C)OC(=O)C(=CNCCc2ccc(O)cc2)C(=O)O1 do in these assays?
MrgX1 antag: inactive; RGS4 pot: inactive; RGS4 inh: 5.66*; MrgX1 allo act: inactive; MrgX1 ag: inactive; RGS4 inh valid: inactive; RGS4 uninduced: inactive; M3R basal Ca ctr: inactive

Results for CN1\C(=C/C=C/C=C/C=[N+](C)C)C(C)(C)c2ccccc21 ?
RGS4 pot: inactive; RGS4 inh: inactive

What do the screens show for `O=C(/C=C/c1ccc(OC(F)F)cc1)Nc1cccc(S(=O)(=O)N2CCOCC2)c1`?
MrgX1 antag: inactive; RGS4 pot: inactive; RGS4 inh: inactive; MrgX1 allo act: inactive; MrgX1 ag: inactive

What do the screens show for `O=c1[nH][nH]c(-c2ccccc2O)c1C(C[N+](=O)[O-])c1ccc(Br)cc1` (configuration not stated)?
MrgX1 antag: inactive; RGS4 pot: inactive; RGS4 inh: 14.5*; MrgX1 allo act: inactive; MrgX1 ag: inactive; RGS4 inh valid: 32.0%*; RGS4 uninduced: 35.5%*; M3R basal Ca ctr: 19.5%*

What do the screens show for `CCOC(=O)[C@@H]1[C@H]2COc3ccccc3[C@@H]2N2C(=O)N(c3ccc(C(F)(F)F)cc3)C(=O)[C@]12C`?
MrgX1 antag: inactive; RGS4 pot: inactive; RGS4 inh: inactive; MrgX1 allo act: inactive; MrgX1 ag: inactive; RGS4 inh valid: inactive; RGS4 uninduced: inactive; M3R basal Ca ctr: inactive

How did CCCCCOc1ccc(/C=C/c2c([N+](=O)[O-])c(=O)n(C)c(=O)n2C)cc1 do in these assays?
MrgX1 antag: inactive; RGS4 pot: inactive; RGS4 inh: inactive; MrgX1 allo act: inactive; MrgX1 ag: inactive

What do the screens show for `CC1CCc2c(C(=O)NCc3ccccn3)csc2C1` (configuration not stated)?
MrgX1 antag: inactive; RGS4 pot: inactive; RGS4 inh: inactive; MrgX1 allo act: inactive; MrgX1 ag: inactive

Results for Cc1nnc(Sc2cc(NCCCO)c([N+](=O)[O-])c3nonc23)s1 ?
RGS4 pot: inactive; RGS4 inh: 10.3*; RGS4 inh valid: 21.0%*; RGS4 uninduced: inactive; M3R basal Ca ctr: inactive

How did CC(C)N1C(=O)S/C(=C/c2ccccc2OCc2ccc(C(=O)O)cc2)C1=O do in these assays?
MrgX1 antag: inactive; RGS4 pot: inactive; RGS4 inh: inactive; MrgX1 allo act: inactive; MrgX1 ag: inactive; RGS4 inh valid: inactive; RGS4 uninduced: inactive; M3R basal Ca ctr: inactive

How did COc1cccc(/C=C(/C(=O)OCC(=O)NC2CCCCCCC2)c2ccccc2)c1 do in these assays?
MrgX1 antag: inactive; RGS4 pot: inactive; RGS4 inh: 4.98*; MrgX1 allo act: inactive; MrgX1 ag: inactive; RGS4 inh valid: inactive; RGS4 uninduced: inactive; M3R basal Ca ctr: 7.0%*

How did CCCCNC(=O)c1ccc(NC(C)=O)c(Cl)c1 do in these assays?
MrgX1 antag: inactive; RGS4 pot: inactive; RGS4 inh: inactive; MrgX1 allo act: inactive; MrgX1 ag: inactive
